{"source": "paper PMC8177775", "about": "(Cancer Science, 2021)", "tested_on": "Japanese patients with solid tumors", "assay": "Phase I dose-escalation study: safety, tolerability, DLT and MTD", "assay_type": "in vivo, human", "conditions": "for Dose-limiting toxicities (DLTs): cycle 1", "in_short": "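Oral test compound (tosylate salt) was given QD on days 1–21 of 28-day cycles in cohorts of 3–6 patients at 60, 90 or 120 mg. Escalation used a modified continual reassessment method (Bayesian logistic regression, escalation with overdose control). DLT window was cycle 1 (28 days). AEs were coded with MedDRA 18.0 and graded by CTCAE v4.0 (Japanese). Analysis covered patients receiving ≥1 dose.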", "key": {"[1]": {"conditions": "Cohort 1 60 mg/d (n = 3), All grades"}, "[2]": {"conditions": "Cohort 1 60 mg/d (n = 3), Grade ≥ 3"}, "[3]": {"conditions": "Cohort 2 90 mg/d (n = 11), All grades"}, "[4]": {"conditions": "Cohort 2 90 mg/d (n = 11), Grade ≥ 3"}, "[5]": {"conditions": "Cohort 3 120 mg/d (n = 4), All grades"}}, "note": "Entries after “also recorded” stand apart in the source; their conditions may differ.", "data": [{"smiles": "CC1(C)CCC2(CC1)N[C@@H](C(=O)N[C@@H]1CC[C@@H](C(N)=O)OC1)[C@H](c1ccnc(Cl)c1F)[C@]21C(=O)Nc2cc(Cl)ccc21", "note": "[milademetan, Milademetan]", "values": [{"measurement": "Dose interruptions", "setting": "60 mg/day", "value": 2, "unit": "n"}, {"measurement": "Dose interruptions", "setting": "90 mg/day", "value": 5, "unit": "n"}, {"measurement": "Dose interruptions", "setting": "120 mg/day", "value": 3, "unit": "n"}, {"measurement": "Dose-limiting toxicities (DLTs)", "setting": "120 mg/day cohort", "value": "three events of platelet count decreased and one nausea; also recorded: Four DLTs were observed in four patients"}, {"measurement": "Dose-limiting toxicities (DLTs)", "setting": "60-mg and 90-mg cohorts", "value": "No DLTs occurred"}, {"measurement": "TEAE: Alanine aminotransferase increased", "setting": "[1]", "value": "1 (33.3) n (%)"}, {"measurement": "TEAE: Anemia", "setting": "[1]", "value": "0 (0.0) n (%)"}, {"measurement": "TEAE: Aspartate aminotransferase increased", "setting": "[1]", "value": "0 (0.0) n (%)"}, {"measurement": "TEAE: Constipation", "setting": "[1]", "value": "2 (66.7) n (%)"}, {"measurement": "TEAE: Decreased appetite", "setting": "[1]", "value": "2 (66.7) n (%)"}, {"measurement": "TEAE: Diarrhea", "setting": "[1]", "value": "0 (0.0) n (%)"}, {"measurement": "TEAE: Disease progression", "setting": "[1]", "value": "0 (0.0) n (%)"}, {"measurement": "TEAE: Fatigue", "setting": "[1]", "value": "2 (66.7) n (%)"}, {"measurement": "TEAE: Hypoalbuminemia", "setting": "[1]", "value": "1 (33.3) n (%)"}, {"measurement": "TEAE: Hyponatremia", "setting": "[1]", "value": "0 (0.0) n (%)"}, {"measurement": "TEAE: Hypophosphataemic rickets", "setting": "[1]", "value": "0 (0.0) n (%)"}, {"measurement": "TEAE: Jaundice cholestatic", "setting": "[1]", "value": "0 (0.0) n (%)"}, {"measurement": "TEAE: Lymphangiosis carcinomatosa", "setting": "[1]", "value": "1 (33.3) n (%)"}, {"measurement": "TEAE: Lymphocyte count decreased", "setting": "[1]", "value": "1 (33.3) n (%)"}, {"measurement": "TEAE: Nausea", "setting": "[1]", "value": "3 (100.0) n (%)"}, {"measurement": "TEAE: Neutrophil count decreased", "setting": "[1]", "value": "0 (0.0) n (%)"}, {"measurement": "TEAE: Platelet count decreased", "setting": "[1]", "value": "0 (0.0) n (%)"}, {"measurement": "TEAE: Pyrexia", "setting": "[1]", "value": "0 (0.0) n (%)"}, {"measurement": "TEAE: Sepsis", "setting": "[1]", "value": "0 (0.0) n (%)"}, {"measurement": "TEAE: Urinary tract infection", "setting": "[1]", "value": "0 (0.0) n (%)"}, {"measurement": "TEAE: Vomiting", "setting": "[1]", "value": "0 (0.0) n (%)"}, {"measurement": "TEAE: White blood cell count decreased", "setting": "[1]", "value": "1 (33.3) n (%)"}, {"measurement": "TEAE: Alanine aminotransferase increased", "setting": "[2]", "value": "0 (0.0) n (%)"}, {"measurement": "TEAE: Anemia", "setting": "[2]", "value": "0 (0.0) n (%)"}, {"measurement": "TEAE: Aspartate aminotransferase increased", "setting": "[2]", "value": "0 (0.0) n (%)"}, {"measurement": "TEAE: Constipation", "setting": "[2]", "value": "0 (0.0) n (%)"}, {"measurement": "TEAE: Decreased appetite", "setting": "[2]", "value": "0 (0.0) n (%)"}, {"measurement": "TEAE: Diarrhea", "setting": "[2]", "value": "0 (0.0) n (%)"}, {"measurement": "TEAE: Disease progression", "setting": "[2]", "value": "0 (0.0) n (%)"}, {"measurement": "TEAE: Fatigue", "setting": "[2]", "value": "0 (0.0) n (%)"}, {"measurement": "TEAE: Hypoalbuminemia", "setting": "[2]", "value": "0 (0.0) n (%)"}, {"measurement": "TEAE: Hyponatremia", "setting": "[2]", "value": "0 (0.0) n (%)"}, {"measurement": "TEAE: Hypophosphataemic rickets", "setting": "[2]", "value": "0 (0.0) n (%)"}, {"measurement": "TEAE: Jaundice cholestatic", "setting": "[2]", "value": "0 (0.0) n (%)"}, {"measurement": "TEAE: Lymphangiosis carcinomatosa", "setting": "[2]", "value": "1 (33.3) n (%)"}, {"measurement": "TEAE: Lymphocyte count decreased", "setting": "[2]", "value": "0 (0.0) n (%)"}, {"measurement": "TEAE: Nausea", "setting": "[2]", "value": "0 (0.0) n (%)"}, {"measurement": "TEAE: Neutrophil count decreased", "setting": "[2]", "value": "0 (0.0) n (%)"}, {"measurement": "TEAE: Platelet count decreased", "setting": "[2]", "value": "0 (0.0) n (%)"}, {"measurement": "TEAE: Pyrexia", "setting": "[2]", "value": "0 (0.0) n (%)"}, {"measurement": "TEAE: Sepsis", "setting": "[2]", "value": "0 (0.0) n (%)"}, {"measurement": "TEAE: Urinary tract infection", "setting": "[2]", "value": "0 (0.0) n (%)"}, {"measurement": "TEAE: Vomiting", "setting": "[2]", "value": "0 (0.0) n (%)"}, {"measurement": "TEAE: White blood cell count decreased", "setting": "[2]", "value": "0 (0.0) n (%)"}, {"measurement": "TEAE: Alanine aminotransferase increased", "setting": "[3]", "value": "1 (9.1) n (%)"}, {"measurement": "TEAE: Anemia", "setting": "[3]", "value": "7 (63.6) n (%)"}, {"measurement": "TEAE: Aspartate aminotransferase increased", "setting": "[3]", "value": "2 (18.2) n (%)"}, {"measurement": "TEAE: Constipation", "setting": "[3]", "value": "2 (18.2) n (%)"}, {"measurement": "TEAE: Decreased appetite", "setting": "[3]", "value": "6 (54.5) n (%)"}, {"measurement": "TEAE: Diarrhea", "setting": "[3]", "value": "3 (27.3) n (%)"}, {"measurement": "TEAE: Disease progression", "setting": "[3]", "value": "0 (0.0) n (%)"}, {"measurement": "TEAE: Fatigue", "setting": "[3]", "value": "6 (54.5) n (%)"}, {"measurement": "TEAE: Hypoalbuminemia", "setting": "[3]", "value": "6 (54.5) n (%)"}, {"measurement": "TEAE: Hyponatremia", "setting": "[3]", "value": "3 (27.3) n (%)"}, {"measurement": "TEAE: Hypophosphataemic rickets", "setting": "[3]", "value": "1 (9.1) n (%)"}, {"measurement": "TEAE: Jaundice cholestatic", "setting": "[3]", "value": "1 (9.1) n (%)"}, {"measurement": "TEAE: Lymphangiosis carcinomatosa", "setting": "[3]", "value": "0 (0.0) n (%)"}, {"measurement": "TEAE: Lymphocyte count decreased", "setting": "[3]", "value": "1 (9.1) n (%)"}, {"measurement": "TEAE: Nausea", "setting": "[3]", "value": "7 (63.6) n (%)"}, {"measurement": "TEAE: Neutrophil count decreased", "setting": "[3]", "value": "3 (27.3) n (%)"}, {"measurement": "TEAE: Platelet count decreased", "setting": "[3]", "value": "8 (72.7) n (%)"}, {"measurement": "TEAE: Pyrexia", "setting": "[3]", "value": "3 (27.3) n (%)"}, {"measurement": "TEAE: Sepsis", "setting": "[3]", "value": "0 (0.0) n (%)"}, {"measurement": "TEAE: Urinary tract infection", "setting": "[3]", "value": "1 (9.1) n (%)"}, {"measurement": "TEAE: Vomiting", "setting": "[3]", "value": "3 (27.3) n (%)"}, {"measurement": "TEAE: White blood cell count decreased", "setting": "[3]", "value": "6 (54.5) n (%)"}, {"measurement": "TEAE: Alanine aminotransferase increased", "setting": "[4]", "value": "1 (9.1) n (%)"}, {"measurement": "TEAE: Anemia", "setting": "[4]", "value": "3 (27.3) n (%)"}, {"measurement": "TEAE: Aspartate aminotransferase increased", "setting": "[4]", "value": "0 (0.0) n (%)"}, {"measurement": "TEAE: Constipation", "setting": "[4]", "value": "0 (0.0) n (%)"}, {"measurement": "TEAE: Decreased appetite", "setting": "[4]", "value": "0 (0.0) n (%)"}, {"measurement": "TEAE: Diarrhea", "setting": "[4]", "value": "0 (0.0) n (%)"}, {"measurement": "TEAE: Disease progression", "setting": "[4]", "value": "0 (0.0) n (%)"}, {"measurement": "TEAE: Fatigue", "setting": "[4]", "value": "0 (0.0) n (%)"}, {"measurement": "TEAE: Hypoalbuminemia", "setting": "[4]", "value": "0 (0.0) n (%)"}, {"measurement": "TEAE: Hyponatremia", "setting": "[4]", "value": "1 (9.1) n (%)"}, {"measurement": "TEAE: Hypophosphataemic rickets", "setting": "[4]", "value": "1 (9.1) n (%)"}, {"measurement": "TEAE: Jaundice cholestatic", "setting": "[4]", "value": "1 (9.1) n (%)"}, {"measurement": "TEAE: Lymphangiosis carcinomatosa", "setting": "[4]", "value": "0 (0.0) n (%)"}, {"measurement": "TEAE: Lymphocyte count decreased", "setting": "[4]", "value": "0 (0.0) n (%)"}, {"measurement": "TEAE: Nausea", "setting": "[4]", "value": "0 (0.0) n (%)"}, {"measurement": "TEAE: Neutrophil count decreased", "setting": "[4]", "value": "0 (0.0) n (%)"}, {"measurement": "TEAE: Platelet count decreased", "setting": "[4]", "value": "1 (9.1) n (%)"}, {"measurement": "TEAE: Pyrexia", "setting": "[4]", "value": "0 (0.0) n (%)"}, {"measurement": "TEAE: Sepsis", "setting": "[4]", "value": "0 (0.0) n (%)"}, {"measurement": "TEAE: Urinary tract infection", "setting": "[4]", "value": "1 (9.1) n (%)"}, {"measurement": "TEAE: Vomiting", "setting": "[4]", "value": "0 (0.0) n (%)"}, {"measurement": "TEAE: White blood cell count decreased", "setting": "[4]", "value": "0 (0.0) n (%)"}, {"measurement": "TEAE: Alanine aminotransferase increased", "setting": "[5]", "value": "2 (50.0) n (%)"}, {"measurement": "TEAE: Anemia", "setting": "[5]", "value": "2 (50.0) n (%)"}, {"measurement": "TEAE: Aspartate aminotransferase increased", "setting": "[5]", "value": "2 (50.0) n (%)"}, {"measurement": "TEAE: Constipation", "setting": "[5]", "value": "1 (25.0) n (%)"}, {"measurement": "TEAE: Decreased appetite", "setting": "[5]", "value": "3 (75.0) n (%)"}, {"measurement": "TEAE: Diarrhea", "setting": "[5]", "value": "2 (50.0) n (%)"}, {"measurement": "TEAE: Disease progression", "setting": "[5]", "value": "1 (25.0) n (%)"}, {"measurement": "TEAE: Fatigue", "setting": "[5]", "value": "1 (25.0) n (%)"}, {"measurement": "TEAE: Hypoalbuminemia", "setting": "[5]", "value": "1 (25.0) n (%)"}, {"measurement": "TEAE: Hyponatremia", "setting": "[5]", "value": "2 (50.0) n (%)"}]}]}
